Compounds with a hit are over-represented: about 2.9% of the library has one in this group of screens.
SUMO HTRF inh – blocks human SUMOylation mediated by UBC9 | P63279 | HTRF SUMOylation assay, SAE1/SAE2 + UBC9, in vitro | inhibition, % at 35 µM | 0.36% of 290,000 active; in the data active = inhibition above about 50%, passing the limit was not always enough
Target sequence (P63279 whole entry, looked up): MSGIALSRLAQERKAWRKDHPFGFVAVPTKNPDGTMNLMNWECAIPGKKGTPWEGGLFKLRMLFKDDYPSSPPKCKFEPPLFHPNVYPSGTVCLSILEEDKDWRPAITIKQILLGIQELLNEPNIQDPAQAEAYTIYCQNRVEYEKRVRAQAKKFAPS
IMP-1 inh-1 – inhibitors of Pseudomonas aeruginosa IMP-1 metallo-beta-lactamase. 0.45% of 290,000 active. inhibition, % at 5.6 µM. purified IMP-1, nitrocefin hydrolysis, epi-absorbance fluorescence;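 active = inhibition above the mean plus 3 SD of all compounds in the same screening run, cut at about 4.5% in these data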
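assay system = purified recombinant IMP-1 metallo-beta-lactamase enzyme | schedule = 15 min preincubation plus 25 min reaction at 25 °C | signal = Epi-absorbance fluorescence, 480 nm excitation, 530 nm emission | read-out basis = percent inhibition from optical density relative to buffer-blank wells | controls = IMP-1 with DMSO as 0%, enzyme-free DMSO as 100%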
VIM-2 inh – blocks Pseudomonas aeruginosa VIM-2 metallo-beta-lactamase; purified VIM-2, nitrocefin hydrolysis, epi-absorbance fluorescence; 0.89% of 290,000 active; inhibition, % at 5.6 µM;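 active = inhibition above the mean of all tested compounds plus 3 SD, cutoff set per screening run, cut at about 7.5% in these data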;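 also: red hydrolysis product quenches plate fluorescence so inhibitors raise well fluorescence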
SUMO Mot1 rescue – blocks SUMOylation pathway, rescuing yeast Mot1-301 growth; S. cerevisiae Mot1-301 growth rescue, ATP luminescence, 38.5C; percent above DMSO median, 100 means doubled; growth rescue, % at 18.8 µM; 1% of 320,000 active;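 active = every valid replicate shows activation above 250% relative to neutral control wells; inactive = the rest, any valid replicate at or below 250%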
NALP1 yeast inh – blocks the NALP1 inflammasome reconstituted in yeast. 0.61% of 280,000 active. S. cerevisiae NALP1/ASC/caspase-1 growth, X-gal OD620, 72 h. inhibition, % at 10 µM; in the data active = inhibition mostly above about 24%, no sharp cut-off; inactive = mostly below about 32%
FID counter – counter-screen for HCV NS3 helicase inhibitors: DNA intercalator displacement | DNA fluorescent intercalator displacement, fluorescence | inhibition, % at 7.9 µM | 0.17% of 290,000 active; in the data active = inhibition above about 37%;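 also: higher means more ethidium bromide displaced from hairpin DNA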
IMP-1 inh-2 – IMP-1 inhibition, counter-screen for VIM-2 inhibitors. purified IMP-1, nitrocefin hydrolysis, epi-absorbance fluorescence. AID 1856. 1,300 tested, under 10 active. inhibition, % at 5.6 µM. shares compounds with VIM-2 inh; call rule not given here
VIM-2 FRET ctr – inhibits VIM-2 in FRET assay to exclude epi-absorbance artifacts; inhibition, % at 5.6 µM; AID 1857; 23% of 1,300 active; shares compounds with VIM-2 inh; purified VIM-2, CCF2 FRET substrate hydrolysis;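 active = inhibition above the mean of all tested compounds plus 3 SD, cut at about 19% in these data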
TEM-1 inh – TEM-1 inhibition, counter-screen for VIM-2 inhibitors; Purified TEM-1, nitrocefin hydrolysis, epi-absorbance fluorescence; inhibition, % at 5.6 µM; shares compounds with VIM-2 inh; 3% of 1,300 active;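 active = inhibition above that campaign's mean inhibition plus 3 SD, cut at about 0.46% in these data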
Target sequence (P62593 whole entry, looked up): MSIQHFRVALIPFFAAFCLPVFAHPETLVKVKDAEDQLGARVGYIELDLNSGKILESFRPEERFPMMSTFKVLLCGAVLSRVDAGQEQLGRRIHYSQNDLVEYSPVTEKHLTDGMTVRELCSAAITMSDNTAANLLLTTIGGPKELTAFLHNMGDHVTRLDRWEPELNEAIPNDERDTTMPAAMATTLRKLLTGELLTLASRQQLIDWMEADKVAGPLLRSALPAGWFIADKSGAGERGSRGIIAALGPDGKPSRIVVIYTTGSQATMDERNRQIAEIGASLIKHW
VIM-2 confirm 2 – confirmation of P. aeruginosa VIM-2 metallo-beta-lactamase inhibitors | shares compounds with VIM-2 inh | AID 2187 | 96% of 1,300 active | inhibition, % at 5.6 µM | purified VIM-2, nitrocefin hydrolysis, epi-absorbance;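 active = inhibition of the VIM-2 beta-lactamase enzyme above about 11% from the earlier first-round screen, limit read from the data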
Large screens that a line does not name were inactive (follow-up assays come after a bar, where shown).

Cc1cc(C(=O)N(C)CC(=O)Nc2ccc(F)c(F)c2F)no1	none
CCOC(=O)c1cnc2c(C(F)(F)F)cccc2c1NCCCN1CCOCC1	VIM-2 inh 20 (no result: NALP1 yeast inh) | IMP-1 inh-2 inactive | VIM-2 FRET ctr inactive | TEM-1 inh inactive | VIM-2 confirm 2 27
Nc1ccc(N2CCN(CCCCN3C(=O)C4CCCN4C3=O)CC2)cc1 (centres undefined)	VIM-2 inh 25 | IMP-1 inh-2 inactive | VIM-2 FRET ctr inactive | TEM-1 inh inactive | VIM-2 confirm 2 11
CCc1cc(=O)oc2cc(C)cc(OCC(=O)NCCCn3ccnc3)c12	VIM-2 inh 51 | IMP-1 inh-2 inactive | VIM-2 FRET ctr inactive | TEM-1 inh inactive | VIM-2 confirm 2 61
NC(=O)CC(NC(=O)Cc1ccc(Br)cc1)c1ccc(N2CCN(c3ccccc3)CC2)c([N+](=O)[O-])c1 (centres undefined)	none (no result: IMP-1 inh-1, VIM-2 inh, NALP1 yeast inh, FID counter)
Cc1c(C(=O)NC(c2ccccn2)C(F)(F)F)oc2c(F)cccc12 (centres undefined)	none
CN(C)C(CNC(=O)c1ccc(S(=O)(=O)N(C)C)cc1)Cc1ccccc1 (centres undefined)	none
COc1ccccc1-c1n[nH]c(=S)n1Cc1ccccc1	VIM-2 inh 25 | IMP-1 inh-2 inactive | VIM-2 FRET ctr 52 | TEM-1 inh inactive | VIM-2 confirm 2 34
Oc1ccc(Nc2nc(N3CCCC3)c3ccccc3n2)cc1	VIM-2 inh 31 | IMP-1 inh-2 inactive | VIM-2 FRET ctr inactive | TEM-1 inh inactive | VIM-2 confirm 2 49
Cc1cc(OCC(=O)Nc2cccnc2)c2c(C)c(C)c(=O)oc2c1	VIM-2 inh 61 | IMP-1 inh-2 inactive | VIM-2 FRET ctr inactive | TEM-1 inh inactive | VIM-2 confirm 2 68
O=c1c2ccccc2cnn1Cc1n[nH]c(=S)n1C1CC2CCC1C2 (centres undefined)	VIM-2 inh 15.0 (no result: NALP1 yeast inh) | IMP-1 inh-2 inactive | VIM-2 FRET ctr 37.8 | TEM-1 inh inactive | VIM-2 confirm 2 21.1
O=C(CSc1nnc(-c2cccc(Br)c2)o1)N1CCOCC1	none
Cc1nnc(NC(=O)CN2CCN(Cc3c(Cl)cccc3Cl)CC2)s1	none
Cn1c(CNC(=O)CNC(=O)c2ccc(C(C)(C)C)cc2)cc(=O)n(C)c1=O	none
CCc1cc(=O)oc2cc(C)cc(OCC(=O)NCc3ccncc3)c12	VIM-2 inh 20 (no result: SUMO HTRF inh) | IMP-1 inh-2 inactive | VIM-2 FRET ctr inactive | TEM-1 inh inactive | VIM-2 confirm 2 30
Cc1cc(C)c(S(=O)(=O)N2CCCC(C(=O)NC3CC3)C2)c(C)c1 (centres undefined)	none
COc1ccc(CCNc2c([N+](=O)[O-])ncn2C)cc1OC	none (no result: NALP1 yeast inh)
NC(Cc1ccccc1)C(O)(c1ccccc1)c1ccccc1 (centres undefined)	none
COc1cc(C)c(Br)cc1S(=O)(=O)NCCN1CCOCC1	none
CCOC(=O)Cn1cnc2scc(-c3ccc(C)cc3)c2c1=O	none
O=C(CCN1CCOCC1)NNC(=O)Nc1cccc(C(F)(F)F)c1	none
CC(=O)c1sc(-c2ccc(F)cc2)cc1NS(=O)(=O)c1ccccc1	none
COc1cc(NC(=O)c2ccc([N+](=O)[O-])cc2)c(OC)cc1NC(=O)CC(C)C	none
CCOc1ccc2nc(NCCNC(=S)NCCCN(C)C)c(C#N)cc2c1	VIM-2 inh 13.1, FID counter 41.7 | IMP-1 inh-2 inactive | VIM-2 FRET ctr inactive | TEM-1 inh inactive | VIM-2 confirm 2 18.4
COc1ccccc1NC(NC(=O)c1ccccn1)C(Cl)(Cl)Cl (centres undefined)	none
Cc1cccc(C(C(=O)NC2CCCCC2)N(C(=O)c2csnn2)C2CC2)c1 (centres undefined)	none
Clc1ccc(C2=C3CCCCn4c(-c5ccccc5)c[n+](c43)C2)cc1	VIM-2 inh 18 | IMP-1 inh-2 inactive | VIM-2 FRET ctr inactive | TEM-1 inh inactive | VIM-2 confirm 2 inactive
Cc1cc(OCC(=O)NC2CCN(Cc3ccccc3)CC2)c2c(C)c(C)c(=O)oc2c1	VIM-2 inh 34 | IMP-1 inh-2 inactive | VIM-2 FRET ctr inactive | TEM-1 inh inactive | VIM-2 confirm 2 48
CCC(C)N(C(=O)COC(=O)CCc1c[nH]c2ccccc12)C1CCS(=O)(=O)C1 (centres undefined)	none
CCN(CC)CCCNC(=O)c1cc2c(Cl)nc3ccccc3c2s1	VIM-2 inh 22 | IMP-1 inh-2 inactive | VIM-2 FRET ctr inactive | TEM-1 inh inactive | VIM-2 confirm 2 32
CCSc1nnc(NC(=O)CCN2C(=O)C3CCCCC3C2=O)s1 (centres undefined)	none (no result: SUMO HTRF inh, IMP-1 inh-1, VIM-2 inh, NALP1 yeast inh, FID counter)
CCc1cc2c(CN3CCN(CC)CC3)cc(=O)oc2cc1O	VIM-2 inh 21 | IMP-1 inh-2 inactive | VIM-2 FRET ctr inactive | TEM-1 inh inactive | VIM-2 confirm 2 25
Cc1cc(OCC(=O)NCCCn2ccnc2)c2c(C)c(C)c(=O)oc2c1	VIM-2 inh 80 | IMP-1 inh-2 inactive | VIM-2 FRET ctr inactive | TEM-1 inh inactive | VIM-2 confirm 2 85
O=c1cc(CN2CCC(Cc3ccccc3)CC2)nc2sccn12	none
O=C(O)CSc1ccnc2cc(Cl)ccc12	none (no result: NALP1 yeast inh)
O=C(CC1C(=O)NCCN1CCCc1ccccc1)NCCc1ccccc1Cl (centres undefined)	none
CC(=O)Nc1ccc(NS(=O)(=O)c2ccccc2)cc1	none (no result: SUMO Mot1 rescue)
Cc1c(C)c2c(OCC(=O)N[C@@H](C)C(=O)O)cc3c(c2oc1=O)CCC(C)(C)O3	VIM-2 inh 46.2 | IMP-1 inh-2 inactive | VIM-2 FRET ctr 69.8 | TEM-1 inh inactive | VIM-2 confirm 2 53.1
CC(=O)N1CCOc2ccc(S(=O)(=O)N3CCCC(C)C3)cc21 (centres undefined)	none
O=C(O)CC1c2ccccc2CCN1S(=O)(=O)c1cccs1 (centres undefined)	none (no result: SUMO HTRF inh, IMP-1 inh-1, VIM-2 inh, NALP1 yeast inh, FID counter)
Cc1nc2ncccn2c1-c1csc(Nc2ccc(S(N)(=O)=O)cc2)n1	VIM-2 inh 17 | IMP-1 inh-2 inactive | VIM-2 FRET ctr inactive | TEM-1 inh inactive | VIM-2 confirm 2 28
COc1ccccc1NC(=O)C1CCCN1C(=O)NC1CCCCC1 (centres undefined)	none
c1ccc2[nH]c(CN3CCN(c4ncnc5c4oc4ccccc45)CC3)nc2c1	VIM-2 inh 14.6 | IMP-1 inh-2 inactive | VIM-2 FRET ctr inactive | TEM-1 inh inactive | VIM-2 confirm 2 26.8
COc1ccc(/C=C2\CCCc3c2nc2ccccc2c3C(=O)OCC(=O)c2c(N)n(C)c(=O)n(C)c2=O)cc1	VIM-2 inh 14 | IMP-1 inh-2 inactive | VIM-2 FRET ctr inactive | TEM-1 inh inactive | VIM-2 confirm 2 inactive

High-throughput results (PubChem)
